Assay results reported in article PMC11335262 (Cellular and Molecular Life Sciences: CMLS, 2024).

Key:
[1] = tested on: homomeric α9 nAChR; conditions: cited from earlier work
[2] = tested on: α9E72Qα10; assay: ACh-evoked currents, two-electrode voltage-clamp in X. laevis oocytes; format: cell-based, rat; conditions: 1 mM ACh; α9E72Qα10 mutant receptor
In short: (§1)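 Rat subunit cRNAs (0.01–1.0 ng in 50 nl water, 1:1 molar ratio when co-injected) were injected into stage V–VI X. laevis oocytes kept in Barth's solution at 18 °C. Oocytes were preloaded 3 h with 100 µM BAPTA-AM.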

[3] = tested on: α9E202Qα10; assay: as above; format: cell-based, rat; conditions: 1 mM ACh; α9E202Qα10 mutant receptor
In short: as §1

[4] = tested on: α9^α10TM2TM3loop; assay: as above; format: cell-based, rat; conditions: 1 mM ACh; α9^α10TM2TM3loop injected alone or co-injected with α9
In short: as §1

[5] = molecular target: α9α10 nAChR (Rattus norvegicus, UniProt P43144+Q9JLB5); conditions: prolonged ACh application; cited from earlier work
[6] = molecular target: α9α10^α9TM2TM3loop (Rattus norvegicus, UniProt P43144+Q9JLB5, A292S/P291A/S288I/S294N); assay: ACh-evoked currents, two-electrode voltage-clamp in X. laevis oocytes; format: cell-based; conditions: prolonged (1 min) ACh application
Sequence of α9α10^α9TM2TM3loop (P43144 26-479, stated change not applied): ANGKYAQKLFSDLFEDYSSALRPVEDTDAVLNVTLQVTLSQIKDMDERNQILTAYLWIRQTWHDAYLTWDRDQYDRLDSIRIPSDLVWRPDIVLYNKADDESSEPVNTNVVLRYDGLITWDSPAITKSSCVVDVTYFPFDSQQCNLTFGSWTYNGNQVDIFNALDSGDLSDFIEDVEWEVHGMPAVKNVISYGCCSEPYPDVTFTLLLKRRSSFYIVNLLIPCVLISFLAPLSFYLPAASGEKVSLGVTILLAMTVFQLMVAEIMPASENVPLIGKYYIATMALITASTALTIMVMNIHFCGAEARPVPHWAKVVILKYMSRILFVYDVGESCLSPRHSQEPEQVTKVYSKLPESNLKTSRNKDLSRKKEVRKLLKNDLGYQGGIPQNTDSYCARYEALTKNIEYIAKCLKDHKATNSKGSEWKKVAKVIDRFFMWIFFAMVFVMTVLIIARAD
Sequence of α9α10^α9TM2TM3loop (Q9JLB5 25-447 S288I/P291A/A292S/S294N): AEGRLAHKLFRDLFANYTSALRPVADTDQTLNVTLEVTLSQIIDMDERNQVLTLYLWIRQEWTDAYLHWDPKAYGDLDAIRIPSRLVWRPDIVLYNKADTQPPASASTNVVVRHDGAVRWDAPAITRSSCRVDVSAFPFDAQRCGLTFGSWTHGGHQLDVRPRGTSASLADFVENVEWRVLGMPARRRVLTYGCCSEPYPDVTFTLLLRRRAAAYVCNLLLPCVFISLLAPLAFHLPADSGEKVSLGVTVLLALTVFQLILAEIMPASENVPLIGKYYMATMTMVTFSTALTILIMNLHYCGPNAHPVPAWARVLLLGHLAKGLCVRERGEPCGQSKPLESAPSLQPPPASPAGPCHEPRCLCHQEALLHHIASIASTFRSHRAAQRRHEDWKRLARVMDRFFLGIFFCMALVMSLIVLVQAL

Sequence of α9α10 nAChR (P43144 26-479): as the sequence (P43144 26-479, stated change not applied) above
Sequence of α9α10 nAChR (Q9JLB5 25-447): as the sequence (Q9JLB5 25-447 S288I/P291A/A292S/S294N) above, with I264S, A267P, S268A, N270S counted along it

- remaining current after 20 s of the peak response to ACh [6]: 61.9 ± 4.6%
Structure (SMILES): CC(=O)OCC[N+](C)(C)C [ACh, Acetylcholine]
- maximal amplitude of responses ([1]; 100 µM ACh, absence of extracellular Ca^2+): 182 ± 20 nA
- EC50 ([1]; ACh concentration-response, ref 45 (Verbitsky et al. 2000)): 11.4 ± 0.8 µM
- remaining current after 20 s of the peak response to ACh ([1]; prolonged application of a high ACh concentration): 94.9 ± 1.6%
- response to ACh (in words) [2]: failed to respond
- response to ACh (in words) [3]: failed to respond
- response to ACh (in words) [4]: did not render functional receptors
- remaining current after 20 s of the peak response to ACh [5]: 57.1 ± 4.3%
